In brackets after ≈: the same amount, converted by molar mass. Several values for one entry are separate records, joined by “and”; a condition that tells them apart may be missing. Equal entries are not always repeated.
Assays:
T. gondii tachyzoites = assay: Parasite tissue culture assay: inhibition of T. gondii tachyzoites in HFF; type: cell-based, Toxoplasma gondii; details: for Activity in the parasite-based assay: T. gondii tachyzoites
[1] = test system: P. falciparum strain TM91C235 (WRAIR, Thailand, chloroquine resistant); assay: Malaria SYBR Green I-based fluorescence assay, strain TM91C235; type: cell-based; details: Plasmodium falciparum, 72 h, read-out: SYBR Green C235 IC50
In short: (§1)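 Late-ring or early-trophozoite parasites at 0.3% starting parasitemia and 2% hematocrit were added to plates predosed with quadruplicate 12-point two-fold dilutions in DMSO (final […]), with mefloquine as reference. Plates were incubated 72 h at 37°C under 5% CO2/5% O2/90% N2, lysed with Tris/EDTA/Triton X/saponin buffer with SYBR Green I (final 10x), kept dark 24 h at RT, and read as RFU. A chloroquine batch control at 2000 ng/ml validated each run.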

[2] = test system: Human Foreskin Fibroblasts (HFF); assay: Toxicity for host cells; details: human foreskin fibroblasts; highest concentration tested 10 μM
TgENR = target: T1, TgENR (Toxoplasma gondii, UniProt Q6UCJ9); assay: TgENR enzyme assay; type: biochemical; details: for inhibition at 1 µM: read-out: Cpd. conc. [1 μM]/% Inh.: percentage of inhibition of TgENR; for Activity in the enzyme-based assay: purified TgENR
T1 sequence (Q6UCJ9 28-417): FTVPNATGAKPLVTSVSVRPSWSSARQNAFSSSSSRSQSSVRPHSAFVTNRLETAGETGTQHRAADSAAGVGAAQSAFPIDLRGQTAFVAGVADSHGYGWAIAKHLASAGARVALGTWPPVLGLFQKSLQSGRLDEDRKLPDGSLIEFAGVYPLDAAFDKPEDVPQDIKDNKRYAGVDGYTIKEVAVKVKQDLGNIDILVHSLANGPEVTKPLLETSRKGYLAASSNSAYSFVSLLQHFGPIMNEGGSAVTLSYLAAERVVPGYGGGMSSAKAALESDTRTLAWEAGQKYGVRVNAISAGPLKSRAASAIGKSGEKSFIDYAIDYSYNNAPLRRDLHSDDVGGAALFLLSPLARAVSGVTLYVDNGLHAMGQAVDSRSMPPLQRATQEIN

[3] = test system: P. falciparum strain D6 (CDC/Sierra Leone); assay: Malaria SYBR Green I-based fluorescence assay, strain D6; type: cell-based; details: Plasmodium falciparum, D6, 72 h, read-out: SYBR Green D6 IC50
In short: as §1

[4] = Toxoplasma gondii, 72 h, read-out: Parasite tissue culture assay MIC50

Row | Structure (SMILES) | MIC50 (T. gondii tachyzoites; [4]) | IC50 [1] | Parasite tissue culture assay HFF (HFF toxicity) [2] | inhibition at 1 µM (TgENR) | IC50 [3] | Activity in the parasite-based assay (T. gondii tachyzoites) | IC50 (T. gondii tachyzoites; [4]) | Activity in the enzyme-based assay (TgENR) | IC50 (TgENR)
1 | O=C(Nc1ccccc1)c1ccc(Oc2ccc(Cl)cc2Cl)c(O)c1 [Compound 30a, 4-(2,4-Dichlorophenoxy)-3-hydroxy-N-phenylbenzamide] | > 10 µM | > 2 µg/mL | >10 µM | 7% | > 2 µg/mL | – | – | – | –
2 | CCCCN(CCCC)C(=O)c1ccc(Oc2ccc(Cl)cc2Cl)c(O)c1 [Compound 30b, 4-(2,4-Dichlorophenoxy)-3-hydroxy-N,N-dibutylbenzamide] | > 10 µM | 600 nM and 0.247 µg/mL | >10 µM | 44% | 400 nM and 0.166 µg/mL | – | – | – | –
3 | O=C(c1ccc(Oc2ccc(Cl)cc2Cl)c(O)c1)N1CCOCC1 [Compound 30c, [4-(2,4-Dichlorophenoxy)-3-hydroxyphenyl](morpholin-4-yl)methanone] | > 10 µM | > 2 µg/mL | >10 µM | 43% | > 2 µg/mL | – | – | – | –
4 | CCCCCCNC(=O)c1ccc(Oc2ccc(Cl)cc2Cl)c(O)c1 [Compound 30d, 4-(2,4-Dichlorophenoxy)-N-hexyl-3-hydroxybenzamide] | > 10 µM | > 2 µg/mL | >10 µM | 30% | > 2 µg/mL | – | – | – | –
5 | Cc1cc(C(=O)NCc2ccc(Oc3ccc(Cl)cc3Cl)c(O)c2)no1 [Compound 33, N-[4-(2,4-Dichlorophenoxy)-3-hydroxybenzyl]-5-methyl-1,2-oxazole-3-carboxamide] | 10 µM (≈ 3.93 µg/mL) | – | – | 96% | – | – | – | – | –
6 | Cc1cc(C(=O)NCc2ccc(Oc3ccc(Cl)cc3O)c(Cl)c2)no1 [Compound 37a, N-[3-Chloro-4-(4-chloro-2-hydroxyphenoxy)benzyl]-5-methyl-1,2-oxazole-3-carboxamide] | 5 µM (≈ 1.97 µg/mL) | – | – | 88% | – | activity comparable to or better than that of triclosan | – | – | –
7 | O=C(NCc1ccc(Oc2ccc(Cl)cc2O)c(Cl)c1)c1cc(-c2ccccc2)on1 [Compound 37b, N-[3-Chloro-4-(4-chloro-2-hydroxyphenoxy)benzyl]-5-phenyl-1,2-oxazole-3-carboxamide] | > 10 µM | – | – | 80% | – | – | – | – | –
8 | O=C(NCc1ccc(Oc2ccc(Cl)cc2O)c(Cl)c1)c1ccc2cc(O)ccc2c1 [Compound 37d, N-[3-Chloro-4-(4-chloro-2-hydroxyphenoxy)benzyl]-6-hydroxynaphthalene-2-carboxamide] | – | – | – | 89% | – | – | > 10000 nM | Reasonable activity | –
9 | Oc1cc(CNc2ccccc2)ccc1Oc1ccc(Cl)cc1Cl [Compound 39a, 2-(2,4-Dichlorophenoxy)-5-[(phenylamino)methyl]phenol] | 10 µM (≈ 3.6 µg/mL) | > 2 µg/mL | >10 µM | 96% | 4.56 µM and 1.64 µg/mL | – | – | – | 130 nM
10 | CCCCCCNCc1ccc(Oc2ccc(Cl)cc2Cl)c(O)c1 [Compound 39c, 2-(2,4-Dichlorophenoxy)-5-[(hexylamino)methyl]phenol] | 3 µM (≈ 1.1 µg/mL) | > 2 µg/mL | – | 16% | 2.75 µM and 0.857 µg/mL | activity comparable to or better than that of triclosan | – | completely inactive | –
11 | CCCCCCNCc1ccc(Oc2ccc(Cl)cc2O)c(Cl)c1 [Compound 41a, 5-Chloro-2-[2-chloro-4-[(hexylamino)methyl]phenoxy]phenol] | 1 µM (≈ 0.368 µg/mL) | – | >10 µM | 25% | – | activity comparable to or better than that of triclosan | – | completely inactive | –
12 | Oc1cc(Cl)ccc1Oc1ccc(CNc2ccccc2)cc1Cl [Compound 41b, 5-Chloro-2-[2-chloro-4-[(phenylamino)methyl]phenoxy]phenol] | > 10 µM | – | >10 µM | 94% | – | – | – | – | –
